Among the data in ChEMBL document CHEMBL1157570, “Development of potent and selective inhibitors of ecto-5'-nucleotidase based on an anthraquinone scaffold” (J Med Chem, 2010) are Ki, inhibition and IC50 values, retold here.

As a reminder, the Ki is the equilibrium dissociation constant of an inhibitor or competing ligand from its target. What is called inhibition is the percentage by which the read-out fell short of the control. A higher inhibition goes with a strong effect. The IC50 is the point on the concentration scale where inhibition reaches its midpoint.

Sequence of P2Y purinoceptor 4 (P51582 whole entry): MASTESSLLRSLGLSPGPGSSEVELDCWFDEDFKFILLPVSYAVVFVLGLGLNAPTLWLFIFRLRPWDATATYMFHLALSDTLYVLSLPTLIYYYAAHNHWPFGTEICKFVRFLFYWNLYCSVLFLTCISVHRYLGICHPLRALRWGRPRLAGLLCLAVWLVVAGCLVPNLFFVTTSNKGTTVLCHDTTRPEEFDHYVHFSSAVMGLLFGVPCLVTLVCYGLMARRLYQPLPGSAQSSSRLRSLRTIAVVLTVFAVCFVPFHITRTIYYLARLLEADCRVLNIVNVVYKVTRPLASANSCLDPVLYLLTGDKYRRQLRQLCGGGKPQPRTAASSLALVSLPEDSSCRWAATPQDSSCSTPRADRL

One test addresses T1, 5'-nucleotidase (Rattus norvegicus, UniProt P21588).
T1 sequence (P21588 whole entry): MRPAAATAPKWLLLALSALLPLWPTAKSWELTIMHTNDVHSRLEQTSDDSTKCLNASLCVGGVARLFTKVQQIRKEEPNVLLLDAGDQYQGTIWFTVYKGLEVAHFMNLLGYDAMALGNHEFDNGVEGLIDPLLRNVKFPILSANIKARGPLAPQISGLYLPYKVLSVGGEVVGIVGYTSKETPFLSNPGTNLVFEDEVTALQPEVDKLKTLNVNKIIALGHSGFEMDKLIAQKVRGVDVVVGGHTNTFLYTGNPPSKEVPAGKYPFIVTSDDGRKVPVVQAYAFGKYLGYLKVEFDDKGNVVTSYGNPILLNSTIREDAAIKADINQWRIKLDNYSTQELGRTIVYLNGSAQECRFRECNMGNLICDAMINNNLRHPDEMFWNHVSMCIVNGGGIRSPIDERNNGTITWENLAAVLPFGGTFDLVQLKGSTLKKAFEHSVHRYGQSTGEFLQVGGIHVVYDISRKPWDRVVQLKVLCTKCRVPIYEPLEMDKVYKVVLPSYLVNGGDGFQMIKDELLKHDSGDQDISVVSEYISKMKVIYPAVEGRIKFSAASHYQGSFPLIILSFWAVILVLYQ
Kind of test: Inhibition of rat ecto-5'-nucleotidase expressed in Sf9 cells by capillary electrophoresis method. In short, it runs like this: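 Rat eN, GST-fused, made in Sf9 cells and purified on GSH-agarose. 500 μM AMP in Hepes pH 7.4 with Mg2+/Ca2+, 37 °C for 15 min. Adenosine measured by capillary electrophoresis at 260 nm. Inhibitor at 6-8 concentrations spanning about 3 log units. […] Three experiments, each in duplicate.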
For the molecule `Nc1c(S(=O)(=O)O)cc(Nc2ccc(S(=O)(=O)O)cc2)c2c1C(=O)c1ccccc1C2=O`, affinity was put at a Ki of 3.43 µM. Regarding `Nc1cc(Nc2cc(S(=O)(=O)O)c(N)c3c2C(=O)c2ccccc2C3=O)ccc1S(=O)(=O)O`, affinity was put at a Ki of 25.2 µM.

For the molecule `Nc1ccc(Nc2cc(S(=O)(=O)O)c(N)c3c2C(=O)c2ccccc2C3=O)cc1`, the Ki was 0.297 µM. `Cc1ccc(Nc2cc(S(=O)(=O)O)c(N)c3c2C(=O)c2ccccc2C3=O)cc1` returned a Ki of 360 µM. Regarding `Nc1c(S(=O)(=O)O)cc(Nc2ccc(Oc3ccccc3)cc2)c2c1C(=O)c1ccccc1C2=O`, the inhibition constant Ki came out at 1.51 µM.

Molecule `Nc1ncnc2c1ncn2[C@H]1O[C@@H](COP(=O)(O)CP(=O)(O)O)[C@H](O)[C@@H]1O` gave a Ki of 0.00087 µM. `Nc1c(S(=O)(=O)O)cc(Nc2ccc3ccccc3c2)c2c1C(=O)c1ccccc1C2=O` had a Ki of 1.47 µM.

For the molecule `Nc1c(S(=O)(=O)O)cc(Nc2ccc(Br)cc2)c2c1C(=O)c1ccccc1C2=O`, the Ki was determined as 11.3 µM. This Ki is about 7.7-fold higher than that of the molecule before. The molecule `Nc1c(S(=O)(=O)O)cc(Nc2ccc(F)cc2)c2c1C(=O)c1ccccc1C2=O` showed an inhibitory constant (Ki) of 5.67 µM. For `Nc1c(S(=O)(=O)O)cc(Nc2ccccc2C(=O)O)c2c1C(=O)c1ccccc1C2=O`, the Ki turned out to be 6.53 µM. On to `Cc1cccc(Nc2cc(S(=O)(=O)O)c(N)c3c2C(=O)c2ccccc2C3=O)c1`, for which the affinity, expressed as Ki, was 12.3 µM.

`Nc1c(S(=O)(=O)O)cc(Nc2cccc3cccc(S(=O)(=O)O)c23)c2c1C(=O)c1ccccc1C2=O` came in with a Ki of 6.05 µM.

`Nc1c(S(=O)(=O)O)cc(Nc2cccc3cc(S(=O)(=O)O)ccc23)c2c1C(=O)c1ccccc1C2=O`: the affinity, expressed as Ki, was 15.3 µM. Compared with the last molecule, the Ki is about 2.5-fold higher.

Molecule `Nc1c(S(=O)(=O)O)cc(Nc2ccccc2O)c2c1C(=O)c1ccccc1C2=O` returned an inhibitory constant (Ki) of 1.84 µM. This Ki is about 8.3-fold lower than that of the molecule before. As to `Cc1ccc2ccccc2c1Nc1cc(S(=O)(=O)O)c(N)c2c1C(=O)c1ccccc1C2=O`, affinity was put at a Ki of 2.74 µM. Molecule `Cc1cc(C)c(Nc2cc(S(=O)(=O)O)c(N)c3c2C(=O)c2ccccc2C3=O)c(C)c1N` yielded a Ki of 36 µM. The molecule `Nc1c(S(=O)(=O)O)cc(NC2CCCCC2)c2c1C(=O)c1ccccc1C2=O` showed a Ki of 1.66 µM.

On to `Nc1ccc(Nc2cc(S(=O)(=O)O)c(N)c3c2C(=O)c2ccccc2C3=O)cc1S(=O)(=O)O`, for which the inhibition constant Ki was 10 µM. This Ki lies about 6-fold higher than the previous one.

As for `Nc1c(S(=O)(=O)O)cc(Nc2cccc3c(S(=O)(=O)O)cccc23)c2c1C(=O)c1ccccc1C2=O`, the inhibition constant Ki was 11.7 µM. On to `Nc1c(S(=O)(=O)O)cc(Nc2ccc3cc(C(=O)O)ccc3c2)c2c1C(=O)c1ccccc1C2=O`, for which the inhibition constant Ki was found to be 3.43 µM. The same measure, in the same setting: in the case of `Nc1c(S(=O)(=O)O)cc(Nc2ccc(Cl)cc2)c2c1C(=O)c1ccccc1C2=O` it was 4.81 µM; in that of `Nc1ccccc1Nc1cc(S(=O)(=O)O)c(N)c2c1C(=O)c1ccccc1C2=O`, 47 µM. As to `Nc1c(S(=O)(=O)O)cc(Nc2ccc(Nc3nc(Cl)nc(Nc4cccc(S(=O)(=O)O)c4)n3)c(S(=O)(=O)O)c2)c2c1C(=O)c1ccccc1C2=O` [RB 2], the Ki is 3.07 µM. `Nc1c(S(=O)(=O)O)cc(Nc2cccc3cc4ccccc4cc23)c2c1C(=O)c1ccccc1C2=O` gave an inhibition constant Ki of 2.93 µM.

The target of the next test is T2, 5'-nucleotidase (Rattus norvegicus) (UniProt P21588).
T2 sequence (whole entry): T1 sequence (P21588 whole entry)
Kind of test: Inhibition of rat ecto-5'-nucleotidase expressed in Sf9 cells at 1 mM by capillary electrophoresis method. In a few lines:
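Test agent at 1 mM with 500 μM AMP in 10 mM Hepes pH 7.4, 2 mM MgCl2, 1 mM CaCl2. Incubated 15 min at 37 °C, stopped at 99 °C for 10 min. Adenosine quantified by capillary electrophoresis, UV peak area at 260 nm.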
The molecule `Nc1c(S(=O)(=O)O)cc(NCc2ccccc2)c2c1C(=O)c1ccccc1C2=O` showed an inhibition of 43%. In turn, `Nc1cc(Nc2cc(S(=O)(=O)O)c(N)c3c2C(=O)c2ccccc2C3=O)cc(C(=O)O)c1` displayed an inhibition of 44%. Turning to `Nc1c(S(=O)(=O)O)cc(Nc2ccc(C(=O)O)cc2)c2c1C(=O)c1ccccc1C2=O`, the inhibition amounted to 34%. Molecule `Nc1c(S(=O)(=O)O)cc(Nc2cc(Cl)ccc2C(=O)O)c2c1C(=O)c1ccccc1C2=O` returned an inhibition of 27%. Take `CCOc1ccc(Nc2cc(S(=O)(=O)O)c(N)c3c2C(=O)c2ccccc2C3=O)cc1`: the inhibition came out at 31%. On to `CCOP(=O)(Cc1ccc(Nc2cc(S(=O)(=O)O)c(N)c3c2C(=O)c2ccccc2C3=O)cc1)OCC`, for which the inhibition is 28%. As for `Nc1c(S(=O)(=O)O)cc(Nc2cc3ccccc3c3ccccc23)c2c1C(=O)c1ccccc1C2=O`, the inhibition was found to be 58%. For `Nc1c(S(=O)(=O)O)cc(Nc2ccc(CC(=O)O)cc2)c2c1C(=O)c1ccccc1C2=O`, the inhibition was 26%. `Cc1ccc(Nc2cc(S(=O)(=O)O)c(N)c3c2C(=O)c2ccccc2C3=O)c(C)c1` came in with an inhibition of 47%.

With `Nc1c(S(=O)(=O)O)cc(NC2CCCC2)c2c1C(=O)c1ccccc1C2=O`, the inhibition stood at 51%. The same measure, in the same setting: with `Nc1c(S(=O)(=O)O)cc(Nc2cc(F)ccc2C(=O)O)c2c1C(=O)c1ccccc1C2=O` the figure was 60%. The molecule `COc1ccccc1Nc1cc(S(=O)(=O)O)c(N)c2c1C(=O)c1ccccc1C2=O` had an inhibition of 9%. `Nc1c(S(=O)(=O)O)cc(Nc2ccc(Cl)cc2C(=O)O)c2c1C(=O)c1ccccc1C2=O` had an inhibition of 52%. Still for that read-out and setting: with `Nc1c(S(=O)(=O)O)cc(Nc2cccc3ccc(S(=O)(=O)O)cc23)c2c1C(=O)c1ccccc1C2=O` the figure was 0%; with `Nc1c(S(=O)(=O)O)cc(Nc2ccc(Nc3ccccc3)cc2)c2c1C(=O)c1ccccc1C2=O`, 37%; with `Cc1ccccc1Nc1cc(S(=O)(=O)O)c(N)c2c1C(=O)c1ccccc1C2=O`, 33%. Still for that read-out and setting: in the case of `CC(C)Nc1cc(S(=O)(=O)O)c(N)c2c1C(=O)c1ccccc1C2=O` it was 15%; in that of `Nc1cccc(Nc2cc(S(=O)(=O)O)c(N)c3c2C(=O)c2ccccc2C3=O)c1`, 31%. As for `Nc1c(S(=O)(=O)O)cc(NCCc2ccccc2)c2c1C(=O)c1ccccc1C2=O`, the inhibition is 53%. The molecule `Cc1ccc(C)c(Nc2cc(S(=O)(=O)O)c(N)c3c2C(=O)c2ccccc2C3=O)c1` showed an inhibition of 26%. With `Nc1c(S(=O)(=O)O)cc(Nc2ccccc2S(=O)(=O)O)c2c1C(=O)c1ccccc1C2=O`, the inhibition was determined as 14%.

As for `Nc1ccccc1Nc1cc(S(=O)(=O)O)c(N)c2c1C(=O)c1ccccc1C2=O`, the inhibition came to 47%. As to `Nc1c(S(=O)(=O)O)cc(NCCc2ccc(Cl)cc2)c2c1C(=O)c1ccccc1C2=O`, the inhibition was 62%.

`CCOc1ccccc1Nc1cc(S(=O)(=O)O)c(N)c2c1C(=O)c1ccccc1C2=O` showed an inhibition of 56%.

Consider `Nc1c(S(=O)(=O)O)cc(Nc2ccc(Br)cc2C(=O)O)c2c1C(=O)c1ccccc1C2=O`, for which the inhibition is 56%. Turning to `Cc1cc(Nc2ccccc2)c2c(c1N)C(=O)c1ccccc1C2=O`, the inhibition stood at 4%. The molecule `Nc1c(S(=O)(=O)O)cc(Nc2cccc(C(=O)O)c2)c2c1C(=O)c1ccccc1C2=O` displayed an inhibition of 26%. `Cc1cccc(Nc2cc(S(=O)(=O)O)c(N)c3c2C(=O)c2ccccc2C3=O)c1C` displayed an inhibition of 39%. On the same count and under the same terms, in the case of `COc1ccc(CCNc2cc(S(=O)(=O)O)c(N)c3c2C(=O)c2ccccc2C3=O)cc1OC` it was 44%.

For a further test, the target named is P2Y purinoceptor 4 (Homo sapiens, UniProt P51582). Kind of test: Antagonist activity at human P2Y4 receptor expressed in astrocytoma cells assessed as inhibition of intracellular calcium mobilization. The class given is functional, cell-based. In a few lines:
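Astrocytoma cells stably expressing the receptor, loaded with Fura-2 AM. Cells preincubated with test agent for at least 20 min, then challenged with 1 μM UTP (P2Y2), 3 μM UTP (P2Y4) or 3 μM UDP (P2Y6). Ca2+ fluorescence read at ex 320/em 520 nm. Full curves (7-8 concentrations over 3 log units) run when inhibition exceeded 40% at 10 μM. Three experiments, each in triplicate.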
(Calcium flux is commonly read through the fluorescence of an indicator in the cells.)
As for `Nc1c(S(=O)(=O)O)cc(Nc2ccc(Nc3nc(Cl)nc(Nc4cccc(S(=O)(=O)O)c4)n3)c(S(=O)(=O)O)c2)c2c1C(=O)c1ccccc1C2=O` [RB 2], the IC50 turned out to be 9.79 µM.
